# Assay results reported in PubChem BioAssay.
# Calls of active or inactive are those of the source.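 Rule for the calls, unless noted: active = visually confirmed hit in the image check and inhibition above 20%; inconclusive = visually confirmed hit but inhibition not above 20%; inactive = no visual hit in the image check.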
# Tests used:
# [1] = inhibitors of TNFa-induced NFkB p65 translocation, primary screen, imaging, HUVEC, MLSMR starter and 10KST1 sets (AID 438;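 active = inhibition above 20% together with a positive visual image hit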;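 note: compound added about 3h40 before a 20 min TNFalpha stimulation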;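 for inhibition: signal is the nuclear over cytoplasmic p65 intensity ratio per well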); conditions: HUVEC TNFa-induced p65 nuclear translocation; cell count: measured here: nuclei count (cytotoxicity indicator), at 2.08 µM; inhibition: at 2 µM, stronger effect = higher value, 0% TNFa-plus-vehicle, 100% no-TNFa wells
# [2] = endothelial E-selectin expression blockers – imaging, HUVEC, immunofluorescence, MLSMR starter and 10KST1 sets, primary screen (AID 487); conditions: HUVEC TNFalpha-induced E-selectin immunofluorescence imaging, at 2 µM; inhibition: stronger effect = higher value; nuclei count: measured here: cell number, toxicity;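 for inhibition: signal is fraction of cell area covered by stained E-selectin grains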;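 for nuclei count: 100% = median nuclei count of all wells on the same plate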
# [3] = Primary imaging screen for DUSP6 inhibitors that restore phospho-Erk in transfected HeLa cells, chemical complementation (AID 609;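 active = compounds giving at least 50% inhibition in the cell-based MKP-3 phosphatase rescue imaging test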;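 for inhibition: phospho-Erk level distribution per well compared with pooled transfected vehicle control wells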); conditions: HeLa MKP-3 transfected, phospho-Erk imaging KS statistic, at 10 µM, cells stimulated with TPA for 15 min
# [4] = target: Dual specificity protein phosphatase 6 (Homo sapiens) (UniProt Q16828); assay: as above; conditions: HeLa MKP-3 transfected, phospho-Erk imaging KS statistic; at 10 µM; stronger effect = higher value; cells stimulated with TPA for 15 min
# [5] = target: Voltage-gated potassium channel subunit beta-2 (Rattus norvegicus) (UniProt P62483); assay: inhibitors of rat Kvbeta2 reductase activity – biochemical, NADPH fluorescence, primary screen (AID 622;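 active = fluorescence slope higher than the sample average by over 3 SD, cut at about -0.22 in these data, passing the limit was not always enough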;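 note: slope of raw intensity against log time taken from 70 to 1610 s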); conditions: recombinant KvBeta, 4-cyanobenzaldehyde reduction, at 10 µM, stronger effect = higher value
# [6] = target: Voltage-gated potassium channel subunit beta-2 (Rattus norvegicus) (UniProt P62483); assay: enhancers of rat Kvbeta2 NADPH turnover – biochemical, NADPH fluorescence, primary screen (AID 623;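 active = NADPH fluorescence slope more negative than the mean of all samples by about 3 SD, 99.7% confidence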;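 note: fluorescence intensity change per second fitted from 20 to 320 s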); conditions: Recombinant KvBeta, NADPH fluorescence decrease slope, 10 min; at 10 µM; stronger effect = lower value
# [7] = target: Alpha-2C adrenergic receptor (Homo sapiens) (UniProt P18825); assay: compounds altering alpha2C-coupled GIRK flux – cell-based, HEK293 alpha2C/GIRK1/2, thallium flux, primary screen (AID 624;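 active = fluorescence slope after compound addition differing from the mean of all screened samples at 99.7% confidence, in either direction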;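 note: slope of fluorescence ratio to pre-addition baseline per second over 15 to 24 s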); conditions: thallium flux BTC fluorescence, at 10 µM, actives lie on both sides
# [8] = inhibitors of larval lipid processing in zebrafish, primary screen, whole organism, PED6 fluorescence, gall bladder and intestine (AID 686;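 active = a full or partial loss of lipid-probe fluorescence in the fish gall bladder, intestine or both, judged by eye; inactive = no fluorescence loss, or compound toxic to the fish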;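 note: larvae 5 to 7 days old with five fish per well; signal comes from phospholipase A2 cleavage of quenched PED6 carried via bile; overnight exposure to compound and PED6 before scoring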); conditions: Zebrafish larvae PED6 lipid processing, fluorescence scoring; screened at 20 µM (by protocol)
# Procedure, shortened: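 System: live zebrafish larvae aged 5-7 days, whole organism; measure: graded gall bladder and intestinal fluorescence inhibition per well; incubation: overnight exposure; reagent: ingested quenched lipid PED6 at 100 nM; signal: By-eye fluorescence microscopy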
# [9] = loss of swimming-algae plug formation – whole organism, Chlamydomonas reinhardtii, WT vs cilia-less mutant, absorbance, 96-well, primary screen (AID 463189;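 active = inhibition at or above 50% relative to wild type and mutant plate controls; inactive = inhibition below 50%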;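 note: 0% = wild type cc124 cells in DMSO and 100% = ciliumless bld1 mutant cells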); conditions: Chlamydomonas reinhardtii gravitaxis, OD600 absorbance, 2 days; at 10 µM; stronger effect = higher value
# [10] = measured here: cell density z-score
# [11] = measured here: nuclear c-Myc green intensity z-score
# [12] = measured here: nuclear pErk red intensity z-score, stronger effect = higher value
# Sequence of Voltage-gated potassium channel subunit beta-2 (Rattus norvegicus) (P62483 whole entry, looked up): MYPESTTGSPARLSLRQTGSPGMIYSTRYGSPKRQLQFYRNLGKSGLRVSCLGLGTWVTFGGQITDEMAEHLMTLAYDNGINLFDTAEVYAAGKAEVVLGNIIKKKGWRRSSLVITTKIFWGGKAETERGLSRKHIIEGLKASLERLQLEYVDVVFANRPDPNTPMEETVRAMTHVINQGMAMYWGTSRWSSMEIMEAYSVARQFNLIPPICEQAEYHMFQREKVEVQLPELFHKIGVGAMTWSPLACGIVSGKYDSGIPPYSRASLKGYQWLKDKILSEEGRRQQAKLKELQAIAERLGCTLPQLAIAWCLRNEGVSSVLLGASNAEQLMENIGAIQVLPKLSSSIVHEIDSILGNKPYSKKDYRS
# Sequence of Alpha-2C adrenergic receptor (Homo sapiens) (P18825 whole entry, looked up): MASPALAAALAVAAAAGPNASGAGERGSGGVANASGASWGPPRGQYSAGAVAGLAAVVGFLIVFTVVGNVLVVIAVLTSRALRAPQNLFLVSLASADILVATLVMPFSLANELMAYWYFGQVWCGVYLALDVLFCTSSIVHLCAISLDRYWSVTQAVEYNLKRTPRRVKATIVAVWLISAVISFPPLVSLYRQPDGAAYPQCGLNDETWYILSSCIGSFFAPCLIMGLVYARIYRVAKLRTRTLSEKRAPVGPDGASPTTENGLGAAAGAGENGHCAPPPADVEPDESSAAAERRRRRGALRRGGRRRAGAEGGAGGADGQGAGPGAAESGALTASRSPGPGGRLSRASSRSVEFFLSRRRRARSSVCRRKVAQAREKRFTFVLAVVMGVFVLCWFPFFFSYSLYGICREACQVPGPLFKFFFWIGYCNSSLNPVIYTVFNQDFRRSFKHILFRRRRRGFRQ
# Sequence of Dual specificity protein phosphatase 6 (Homo sapiens) (Q16828 whole entry, looked up): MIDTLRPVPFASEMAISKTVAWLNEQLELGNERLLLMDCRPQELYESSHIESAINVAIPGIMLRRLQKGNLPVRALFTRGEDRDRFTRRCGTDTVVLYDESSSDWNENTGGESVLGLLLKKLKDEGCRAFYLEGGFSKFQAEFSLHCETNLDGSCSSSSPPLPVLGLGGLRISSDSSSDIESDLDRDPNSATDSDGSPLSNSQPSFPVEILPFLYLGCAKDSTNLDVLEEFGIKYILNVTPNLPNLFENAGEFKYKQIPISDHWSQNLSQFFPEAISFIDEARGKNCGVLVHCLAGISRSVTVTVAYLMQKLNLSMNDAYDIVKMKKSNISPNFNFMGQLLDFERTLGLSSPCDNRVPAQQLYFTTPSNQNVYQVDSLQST
SMILES,cell count [1],inhibition [1],inhibition [2],nuclei count [2] [%],"z-score [3, 10]","z-score [3, 11]","z-score [3, 12]",inhibition [4],fluorescence slope [5],NADPH fluorescence slope [6],slope [7],outcome [8],inhibition [9]
COc1cccc(OCCN2CCN(c3ncnc4c3cnn4-c3ccccc3)CC2)c1,555,-23.4% (inactive),-98.5% (inactive),166,0.225,-1.36,0.0914,-11.5% (inactive),-0.519 (inactive),-3.9e-05 (inactive),0.00443 (inactive),inactive,48.3% (inactive)
CC1(C)NC(=O)N(CC(O)Cn2nnc3ccccc32)C1=O (stereo unspecified),372,3.9% (inactive),-188% (inactive),122,0.214,0.212,2.03,-7.28% (inactive),-0.357 (inactive),2.5e-05 (inactive),0.0051 (inactive),inactive,6.41% (inactive)
CN(C)c1ccc(C=NCCC2(O)CCOC(C)(C)C2)cc1 (stereo unspecified),326,-27% (inactive),-218% (inactive),173,-0.673,-1.17,-0.362,8.76% (inactive),-0.416 (inactive),-0.000167 (inactive),0.00576 (inactive),inactive,-4.27% (inactive)
O=C(c1ccc(F)cc1)N1CCC(N2CCCCCC2)CC1,392,-0.5% (inactive),-100% (inactive),138,-0.0132,0.516,-0.618,15.1% (inactive),-0.395 (inactive),-7.7e-06 (inactive),0.00694 (inactive),inactive,43.9% (inactive)
COc1ccc(OC)c(C(O)c2coc3ccc(O)c(CN4CCOCC4)c23)c1 (stereo unspecified),395,-2.4% (inactive),-6.2% (inactive),142,-0.303,0.452,0.346,1.42% (inactive),-0.45 (inactive),-6.9e-05 (inactive),0.00476 (inactive),inactive,36.3% (inactive)
Cn1c(=O)c2c(nc(SCCN3CCCCC3)n2Cc2ccc(Cl)cc2)n(C)c1=O,498,-3.7% (inactive),-203% (inactive),140,0.51,-0.662,-1.54,21% (inactive),-0.526 (inactive),-1.5e-05 (inactive),0.00528 (inactive),inactive,104% (active)
C=CCn1c(-c2ccccc2)n[nH]c1=S,492,-1.5% (inactive),71% (active),124,-1.14,2.62,-0.366,4.25% (inactive),-0.512 (inactive),-0.000177 (inactive),0.00512 (inactive),inactive,5.46% (inactive)
COc1ccc(C(=O)c2sc(NC(C)C)nc2N)cc1OC,327,-12.2% (inactive),-16.7% (inactive),105,-0.265,0.429,-0.628,-11.9% (inactive),-0.458 (inactive),-6.7e-06 (inactive),0.0049 (inactive),inactive,-3.2% (inactive)
Cc1ccc(C(=O)C2=C(O)C(=O)N(c3ncccn3)C2c2ccc(Cl)cc2)o1 (stereo unspecified),371,-10.1% (inactive),14.5% (inactive),94.4,-1.13,-0.679,0.195,7.83% (inactive),-0.331 (inactive),-1.3e-05 (inactive),0.00456 (inactive),inactive,5.76% (inactive)
Cc1ccc(C2/C(=C(\O)c3cnn(-c4ccccc4)c3C)C(=O)C(=O)N2CCN(C)C)o1 (stereo unspecified),488,4.7% (inactive),-57.2% (inactive),108,-0.998,2.35,1.95,5.26% (inactive),-0.583 (inactive),-3.5e-05 (inactive),0.00573 (inactive),inactive,-22.8% (inactive)
CCn1c(SC(C)C(=O)O)nc2sc3c(c2c1=O)CCC3 (stereo unspecified),614,-11.3% (inactive),46% (inactive),108,0.34,-0.588,-0.0983,-2.29% (inactive),-0.401 (inactive),-3.8e-05 (inactive),0.0197 (active),inactive,7.74% (inactive)
CCOC(=O)C1=C(C)NC(=O)NC1c1ccc2c(c1)OCO2 (stereo unspecified),603,-9.5% (inactive),-11.9% (inactive),154,0.562,0.385,-0.648,-13.3% (inactive),-0.387 (inactive),-7.4e-05 (inactive),0.00581 (inactive),inactive,-6.75% (inactive)
COC(=O)c1cc(Br)c(=O)n(Cc2ccc3c(c2)OCO3)c1,533,2.2% (inactive),-141% (inactive),135,0.138,0.394,1.32,-14% (inactive),-0.501 (inactive),-4.4e-05 (inactive),0.00422 (inactive),inactive,110% (active)
Cc1cc(C)nc(N(C#N)S(=O)(=O)c2ccccc2Cl)n1,352,-11.5% (inactive),-228% (inactive),115,-0.515,-1.54,-0.959,-2.07% (inactive),-0.406 (inactive),-3.7e-06 (inactive),0.0071 (inactive),inactive,-0.932% (inactive)
COC(=O)c1ccn(C(=O)c2ccc(Cl)cc2)n1,646,-1.4% (inactive),-13.4% (inactive),147,1.7,-0.283,1.25,-2.91% (inactive),-0.519 (inactive),-4e-05 (inactive),0.00635 (inactive),inactive,6.37% (inactive)
CCCOc1ccc(/C(O)=C2/C(=O)C(=O)N(CCCn3ccnc3)C2c2cccs2)cc1 (stereo unspecified),537,-14.3% (inactive),-124% (inactive),150,-0.681,-0.103,0.12,-18.6% (inactive),-0.495 (inactive),-3.4e-05 (inactive),0.00501 (inactive),inactive,0.323% (inactive)
COC(=O)c1ccc(Cn2cnc3c(sc4nc(N5CCOCC5)c5c(c43)CCCC5)c2=O)o1,505,10.2% (inactive),-144% (inactive),132,-0.452,0.953,0.541,-7.01% (inactive),-0.47 (inactive),-2.7e-05 (inactive),0.00736 (inactive),inactive; toxic,6.85% (inactive)
O=C(NCCOCCOCCNC(=O)c1cccnc1)c1cccnc1,490,0.8% (inactive),-165% (inactive),151,-2.67,-0.0249,-0.654,34.8% (inactive),-0.514 (inactive),-7.5e-05 (inactive),0.00454 (inactive),inactive,-5.31% (inactive)
CSc1nc(N2CCCC2)c2c(c1C#N)CC(C)(C)OC2,568,-4.5% (inactive),-28.5% (inactive),171,0.89,-1.74,0.374,5.65% (inactive),-0.314 (inactive),8.2e-06 (inactive),0.00565 (inactive),inactive,10.3% (inactive)
Cc1ccc2[nH]c3c(N4CCCCCC4)ncnc3c2c1,377,-11.4% (inactive),-85.7% (inactive),159,1.13,-0.284,-0.123,-3.5% (inactive),-0.44 (inactive),-0.000151 (inactive),0.00355 (inactive),inactive,-9.6% (inactive)
CCn1cc(C(=O)NCc2ccccn2)c(=O)c2cc(F)c(N3CCN(C)CC3)cc21,461,-3.5% (inactive),-38.2% (inactive),185,-1.96,2.4,0.403,-0.624% (inactive),-0.292 (inactive),-3e-05 (inactive),0.00581 (inactive),inactive,6.37% (inactive)
CCOC(=O)C(C#N)C(Cc1ccccc1)c1ccco1 (stereo unspecified),590,-3% (inactive),-70.2% (inactive),166,1.19,-0.726,-0.042,2.46% (inactive),-0.488 (inactive),-0.000162 (inactive),0.00534 (inactive),inactive,6.44% (inactive)
Cn1c(SCC(=O)NCc2ccccc2)nc2ccccc21,325,1.6% (inactive),-60.9% (inactive),79.7,0.441,2.21,-0.441,3.66% (inactive),-0.364 (inactive),-2.1e-05 (inactive),0.00569 (inactive),inactive; toxic,26.1% (inactive)
Nc1nonc1-c1noc(-c2ccccc2)n1,480,-3.5% (inactive),-26.8% (inactive),122,0.154,1.08,-0.0551,13.2% (inactive),-0.516 (inactive),-3.2e-05 (inactive),0.00533 (inactive),inactive,33.2% (inactive)
CC1(C)Cc2c(C#N)c(N3CCOCC3)nc(-c3ccccc3)c2CO1,600,-14.3% (inactive),-25.8% (inactive),109,-0.0371,-0.989,0.333,3.66% (inactive),-0.424 (inactive),-7.6e-05 (inactive),0.0042 (inactive),inactive,-17.1% (inactive)
C=CCOC(=O)C1=C(C)NC(SCC(=O)N(CC)CC)=C(C#N)C1c1ccco1 (stereo unspecified),361,-9.9% (inactive),-137% (inactive),153,-0.539,-0.441,0.117,-5.89% (inactive),-0.417 (inactive),-1.8e-05 (inactive),0.00442 (inactive),inactive; toxic,-0.086% (inactive)
O=c1c(C=NCCCn2ccnc2)c(-c2ccccc2)[nH]n1-c1nc2ccccc2s1,579,-6.5% (inactive),-108% (inactive),132,1.34,-0.223,0.991,25.8% (inactive),-0.47 (inactive),-1.6e-05 (inactive),0.00444 (inactive),inactive,1.09% (inactive)
